# Assay results published in ChEMBL document CHEMBL2401730, “The macrocyclic peptide natural product CJ-15,208 is orally active and prevents reinstatement of extinguished cocaine-seeking behavior” (J Nat Prod, 2013).
# The source made the active and inactive calls. Where a SMILES comes first, the peptide text is derived from it. [ ]: non-standard residue; d: D form.
# Columns and labels:
# [1] = system: Mus musculus; assay: Prevention of cocaine-induced reinstatement of extinguished cocaine seeking behavior in C57BL/6J mouse at 30 to 60 mg/kg, po qd for 2 days followed by additional cycle of cocaine place conditioning at 30 mins post last dose measured on day 3; format: functional, organism-based
# Outline: (§1)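 Counterbalanced CPP: four days of saline (30 min confinement), then cocaine 10 mg/kg sc 4 h later in the opposite compartment. Extinction followed over 3 weeks of twice-weekly tests. Oral 1:1:8 vehicle or 30/60 mg/kg given days 28-29, then either forced swim 3 h later or cocaine conditioning 30 min after day-29 dose. Place preference tested day 30 over 30 min; 12-16 mice/group; ANOVA/Tukey HSD.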
# [2] = system: Mus musculus; assay: Prevention of stress-induced reinstatement of extinguished cocaine cocaine seeking behavior in C57BL/6J mouse at 30 mg/kg, po qd for 2 days measured 3 hrs post last dose by forced swim test; format: functional, organism-based; set-up: dose 30 mg/kg; outline: as §1
# [3] = system: Mus musculus; assay: Prevention of stress-induced reinstatement of extinguished cocaine seeking behavior in C57BL/6J mouse at 60 mg/kg, po qd for 2 days measured 3 hrs post last dose by forced swim test; format: functional, organism-based; set-up: dose 60 mg/kg; outline: as §1
# [4] = system: Mus musculus; assay: Neurotoxicity in C57BL/6J mouse assessed as sedative effect at 10 to 60 mg/kg, po after 60 mins by rotarod test; format: toxicity, organism-based; set-up: dose 10-60 mg/kg, route oral; settings: in vivo, 1 h
# Outline: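 Seven habituation trials, with the last used as baseline. Male C57BL/6J mice then received oral vehicle (1:1:8) or 10 or 60 mg/kg; the U50,488 comparator was given 10 mg/kg ip. Accelerating rotorod (0-20 rpm, 180 s maximum) over 60 min. Latency to fall expressed as % change from baseline; 7-8 mice/group; two-way ANOVA.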
# [5] = system: Mus musculus; assay: Antagonist activity at kappa opioid receptor in po dosed C57BL/6J mouse assessed as inhibition of icv dosed U50,488-induced antinociception effect incubated for 3 hrs prior to testing by warm water tail withdrawal assay; format: functional, organism-based
# Outline: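 Male C57BL/6J mice (20-25 g) given test agent orally in 1:1:8 ethanol/Tween 80/saline; 3 h later U50,488 given ip (10 mg/kg, in saline) or icv (30 nmol), with tail-withdrawal testing in 55 °C water 40 or 20 min afterwards, respectively. 15 s cut-off; % antinociception calculated from baseline latency. 8 mice/group; one-way ANOVA with Tukey HSD.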
# [6] = system: Mus musculus; assay: Antinociceptive activity in C57BL/6J mouse at 60 mg/kg, po after 140 mins by warm water tail withdrawal assay; format: functional, organism-based; set-up: dose 60 mg/kg
# Outline: (§2)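 Adult male C57BL/6J mice (20-25 g); baseline tail-withdrawal latency in 55 °C water measured, then oral dosing in 1:1:8 ethanol/Tween 80/0.9% saline vehicle. Latency re-measured repeatedly over time, 15 s cut-off. %antinociception = 100×(test−control)/(15−control). ED50 with 95% CI; 7-24 mice/group; repeated-measures ANOVA at 10 min intervals for hour 1 and hour 2.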
# [7] = system: Mus musculus; assay: Antinociceptive activity in C57BL/6J mouse at 1 to 30 mg/kg, po after 120 mins by warm water tail withdrawal assay; format: functional, organism-based; outline: as §2
# [8] = system: Mus musculus; assay: Antinociceptive activity in C57BL/6J mouse at 0.3 mg/kg, po after 60 mins by warm water tail withdrawal assay; format: functional, organism-based; set-up: dose 0.3 mg/kg; outline: as §2
# [9] = system: Mus musculus; assay: Antinociceptive activity in C57BL/6J mouse at 1 to 60 mg/kg, po after 60 mins by warm water tail withdrawal assay; format: functional, organism-based; outline: as §2
# [10] = system: Mus musculus; assay: Antinociceptive activity in po dosed C57BL/6J mouse after 40 mins by warm water tail withdrawal assay; format: functional; outline: as §2
# [11] = system: Mus musculus; assay: Antagonist activity at kappa opioid receptor in po dosed C57BL/6J mouse assessed as inhibition of ip dosed U50,488-induced antinociception effect incubated for 3 hrs prior to testing by warm water tail withdrawal assay
smiles,measurement,setting,value
O=C1N[C@@H](Cc2ccccc2)C(=O)N2CCC[C@@H]2C(=O)N[C@@H](Cc2ccccc2)C(=O)N[C@H]1Cc1c[nH]c2ccccc12 (cyclo(FWF[dP])),Activity,[1],Active
same,Activity,[2],inactive
same,Activity,[3],Active
same,Activity,[4],Non-toxic
same,inhibition,[5],Dose-dependent effect
same,Activity,[6],Active
same,Activity,[7],inactive
same,Activity,[8],inactive
same,Activity,[9],Active
same,ED50,[10],3.49 mg/kg
same,inhibition,[11],Dose-dependent effect
